A short description of assay [1]: Ratio of Rh and RL Inhibitor constants in presence of (Gpp(NH)p).
For assay [2], the target named is D(2) dopamine receptor (Bos taurus) (UniProt P20288).
The target is the same in assay [3]. Kind of assay: Binding towards dopamine D2 receptor using [3H]spiroperidol in presence of (Gpp(NH)p).
A short description of assay [4]: Ratio of Rh and RL Inhibitor constants in absence of (Gpp(NH)p).
For assay [5], the target named is D(2) dopamine receptor (Bos taurus) (UniProt P20288). Kind of assay: Binding towards dopamine D2 receptor using [3H]spiroperidol in the absence of (Gpp(NH)p).
For assay [6] the target is unchanged. Kind of assay: Percentage of sites in low affinity form for the agonist in the presence of (Gpp(NH)p). The assay is classed as functional.
Assay [7] shares this target. Kind of assay: Percentage of sites in high affinity form for the agonist in the absence of (Gpp(NH)p. The assay is classed as functional.
For assay [8] the target is unchanged. The source holds these as a separate data set.
Assay [9] has the same target. Kind of assay: Percentage of sites in low affinity form for the agonist in the absence of (Gpp(NH)p). The format is functional.
Assay [10] has the same target. Kind of assay: Percentage of sites in high affinity form for the agonist in the presence of (Gpp(NH)p). The format is functional.
The target is the same in assay [11]. Kind of assay: Tested for the ability to enhance the binding of the dopamine D2 receptor agonist N-propylnorapomorphine (NPA) in the absence of (Gpp(NH)p). Put shortly:
(§1)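 High-affinity [³H]NPA (0.05 nM) binding to bovine striatal membranes, 1 h at 22 °C, then GF/B filtration. Compound at 1, 10 or 100 nM, either with 100 μM Gpp(NH)p added directly or after a 2 h, 4 °C preincubation with Gpp(NH)p and washing. Expressed as % of maximal specific binding in Gpp(NH)p-free membranes. Mean ± SEM of five experiments.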

The target is the same in assay [12]. Kind of assay: Tested for the ability to enhance the binding of the dopamine D2 receptor agonist N-propylnorapomorphine (NPA) in the presence of (Gpp(NH)p). Put shortly:
as §1

D(2) dopamine receptor (Bos taurus), sequence (P20288 whole entry): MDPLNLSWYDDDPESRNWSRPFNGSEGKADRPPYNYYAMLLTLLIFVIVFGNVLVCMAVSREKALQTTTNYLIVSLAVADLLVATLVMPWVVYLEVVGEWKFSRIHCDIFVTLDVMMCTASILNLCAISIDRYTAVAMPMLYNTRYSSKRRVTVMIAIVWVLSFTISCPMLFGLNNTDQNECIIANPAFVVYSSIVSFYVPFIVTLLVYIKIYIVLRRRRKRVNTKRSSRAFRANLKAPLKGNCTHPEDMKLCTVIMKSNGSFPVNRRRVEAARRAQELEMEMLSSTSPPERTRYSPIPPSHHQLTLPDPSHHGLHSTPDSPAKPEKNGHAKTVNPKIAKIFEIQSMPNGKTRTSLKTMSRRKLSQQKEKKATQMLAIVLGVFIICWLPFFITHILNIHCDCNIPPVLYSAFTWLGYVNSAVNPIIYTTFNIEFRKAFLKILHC

Take `NC(=O)CN1CC[C@@H](N2CC(=O)N3CCC[C@H]3C2=O)C1=O`: the Ratio in [1] stood at 0.71; in [4], 1.97. For the same compound, the KL was 56 nM in assay [2] and 64 nM in assay [8]. In addition, the KH was determined as 0.05 nM in [3] and 0.02 nM in [5]. The RL in [6] turned out to be 59%; in [9], 33%. The RH in assay [7] came out at 65%; in assay [10], 42%.
In the case of `CC1(C)N2CCC[C@H]2C(=O)N1[C@@H]1CCN(CC(N)=O)C1=O`, the figures for the Ratio in [1] and in assay [4] were 0.56 and 1.91, respectively. The KH came to 0.07 nM in assay [3] and 0.03 nM in assay [5]. Besides, the RL in assay [6] is 64%; in assay [9], 34%. Further, the values for the RH in [7] and in assay [10] were 65% and 36%, respectively. Also, the KL in assay [11] stood at 61 nM; in assay [12] it was 77 nM.
